Like-named read-outs stand apart in the source and are kept apart here.
How the values were obtained:
[1] = system: C57BL/6J mice; test: THC drug discrimination in mice; format: in vivo; settings: for ED50 (± SEM), THC drug discrimination: compound alone, i.p. 30 min pre-session; for substitution for the THC training dose: mice of both sexes
[2] = system: ICR mice; test: Cannabinoid tetrad: ring immobility; format: in vivo; settings: for effect on ring immobility: ICR mice of both sexes; for Ring Immobility ED50 (± SEM): i.p., n=6, maximal effect 100% immobility
How it was run: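 Drug-naïve adult ICR mice, males and females (n=6 per sex per dose), were dosed with vehicle or test compound. At 50 min post-injection each mouse was placed on an elevated ring. Time spent immobile over 5 min was divided by 300 s and multiplied by 100 to give percent immobility.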

[3] = system: ICR mice; test: Cannabinoid tetrad: locomotor activity; format: in vivo; settings: female and male ICR mice, i.p., 10 min session 30 min after injection
[4] = system: rats; settings: ref Tseng and Craft (2001); cited from earlier work
[5] = system: ICR mice; test: Cannabinoid tetrad: rectal temperature; format: in vivo; settings: for effect on body temperature: ICR mice of both sexes; for Body Temperature ED50 (± SEM): i.p., n=6, maximal effect −6°C
How it was run: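 Adult drug-naïve ICR mice of both sexes (n=6 per sex per dose) received vehicle or test compound. Baseline rectal temperature was taken before injection. Temperature was re-measured immediately after a 10 min locomotor session that began 30 min post-injection. […] It came from least-squares linear regression on the linear part of the dose-effect curve against log10 dose.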

[6] = biological target: T1, CB1 receptor (Mus musculus, UniProt P47746); test: [3H]CP55,940 displacement binding in mouse cerebellar membranes; design: species or system ICR mice; settings: read-out: CB1 Binding Affinity (Ki in nM), cerebellum, N = 4 / value
T1 sequence (P47746 whole entry): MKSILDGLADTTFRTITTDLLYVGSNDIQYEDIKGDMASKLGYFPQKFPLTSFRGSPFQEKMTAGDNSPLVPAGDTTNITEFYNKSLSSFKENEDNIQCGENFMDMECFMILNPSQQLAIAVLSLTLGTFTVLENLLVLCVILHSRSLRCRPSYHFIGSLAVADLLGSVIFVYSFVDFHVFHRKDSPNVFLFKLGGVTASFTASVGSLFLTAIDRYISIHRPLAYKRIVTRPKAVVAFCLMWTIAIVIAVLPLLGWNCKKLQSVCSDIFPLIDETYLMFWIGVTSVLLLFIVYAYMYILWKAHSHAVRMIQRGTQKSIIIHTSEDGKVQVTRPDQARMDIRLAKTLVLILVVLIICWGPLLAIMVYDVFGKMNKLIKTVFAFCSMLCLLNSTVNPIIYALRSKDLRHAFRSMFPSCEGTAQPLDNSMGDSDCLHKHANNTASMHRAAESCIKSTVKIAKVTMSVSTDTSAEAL

[7] = biological target: CB1 receptor (Rattus norvegicus, UniProt P20272); test: Agonist-stimulated [35S]GTPγS binding in rat cerebellar membranes; format: biochemical, Sprague-Dawley rats; settings: rat cerebellum, both sexes
CB1 receptor (Rattus norvegicus, UniProt P20272), sequence (P20272 whole entry): as the sequence (P47746 whole entry) above, with D95E counted along it

[8] = system: Sprague-Dawley rats; test: THC drug discrimination in rats; format: in vivo
[9] = biological target: T1, CB1 receptor; test: Agonist-stimulated [35S]GTPγS binding in mouse cerebellar membranes; format: biochemical, ICR mice; settings: mouse cerebellum, both sexes
[10] = ref Huestis, 2007; Mazur et al., 2009; cited from earlier work

Compound: 11-OH-Δ^9-tetrahydrocannabinol [11-OH-THC]
- greater potency than THC in THC drug discrimination ([1]; C57Bl/6J mice, range across sexes): 7- to 9 fold
- more potent than THC in THC drug discrimination ([1]; female mice): 7 fold
- response rate compared to vehicle ([1]; female mice, subset n=8): but not in females
- ED50 (± SEM), THC drug discrimination ([1]; female mice, subset n=8): 0.28 mg/kg
- more potent than THC in THC drug discrimination ([1]; male mice): 9 fold
- response rate compared to vehicle ([1]; male mice, subset n=8): significantly decreased by 3 mg/kg 11-OH-THC
- ED50 (± SEM), THC drug discrimination ([1]; male mice, subset n=8): 0.24 mg/kg
- substitution for the THC training dose [1]: dose-dependently substituted for THC
- effect on ring immobility [2]: clear and significant dose-dependent increases in ring immobility
- greater potency than THC, catalepsy ([2]; ICR mice, range across sexes): 7- to 15 fold
- Ring Immobility ED50 (± SEM) ([2]; female ICR mice): 0.16 (out of range)
- Ring Immobility ED50 (± SEM) ([2]; male ICR mice): 0.57 (0.07–4.57)
- effect on locomotor activity [3]: Neither drug significantly decreased locomotor activity
- potency in female vs male rats [4]: about twice as potent in female than male rats
- effect on body temperature [5]: decreases in body temperature
- greater potency than THC, hypothermia ([5]; ICR mice, range across sexes): 7- to 31 fold
- Body Temperature ED50 (± SEM) ([5]; female ICR mice): 0.19 (0.006–6.1)
- Body Temperature ED50 (± SEM) ([5]; male ICR mice): 0.70 (0.22–2.26)

Compound: CCCCCCC(C)(C)c1ccc([C@@H]2C[C@H](O)CC[C@H]2CCCO)c(O)c1 [CP55,940]
- Ki ([6]; female mice): 0.48 nM
- Ki ([6]; male mice): 0.56 nM

Compound: Cc1c(C(=O)NN2CCCCC2)nn(-c2ccc(Cl)cc2Cl)c1-c1ccc(Cl)cc1 [rimonabant, 5-(4-chlorophenyl)-1-(2,4-dichlorophenyl)-4-methyl-N-(piperidin-1-yl)-1H-pyrazole-3-carboxamide]
- rightward shift of THC dose-effect curve ([1]; 1 mg/kg antagonist i.p. 10 min before THC, both sexes): ~ 7 fold
- effect of antagonist on substitution by 1 mg/kg 11-OH-THC ([1]; 1 mg/kg rimonabant or 3 mg/kg SR144528 i.p. 10 min prior, n=8/sex): blocked maximal substitution produced by 1 mg/kg 11-OH-THC
- response rate compared to vehicle ([1]; male mice, subset n=8): significantly suppressed compared to vehicle alone treatment

Compound: CCCCCc1cc(O)c2c(c1)OC(C)(C)[C@@H]1CCC(C)=C[C@@H]21 [THC, Δ^9-tetrahydrocanabinol]
- functional character in [35S]GTPγS assay [7]: partial agonists
- more potent in female than in male rats ([8]; THC drug discrimination): 2.8 fold
- substitution for the THC training dose ([8]; rats of both sexes): dose-dependently substituted for the 1.7 mg/kg training dose in both sexes
- response rate compared to vehicle ([8]; rats, both sexes): 3 mg/kg THC significantly decreased overall responding across both sexes
- response rate compared to vehicle ([1]; all mice (15 female, 20 male), first and second THC dose-effect curves): significantly increased overall responding across both sexes at doses of 3 and 5.6 mg/kg during the first test and over a dose range of 3–10 mg/kg during the second test
- response rate compared to vehicle ([1]; female mice, subset n=8): but not in females
- response rate compared to vehicle ([1]; male mice, subset n=8): significantly decreased by 30 mg/kg THC
- substitution for the THC training dose [1]: dose-dependently substituted for the 5.6 mg/kg training dose
- functional character in [35S]GTPγS assay [9]: partial agonists
- effect on ring immobility [2]: clear and significant dose-dependent increases in ring immobility
- effect on locomotor activity [3]: Neither drug significantly decreased locomotor activity
- effect on body temperature [5]: decreases in body temperature

Compound: CCCCCc1cc(O)c2c(c1)OC(C)(C)[C@@H]1CCC(C(=O)O)=C[C@@H]21 [THC-COOH, 11-nor-9-carboxy-Δ^9-tetrahydrocannabinol]
- cannabimimetic effects [10]: lacks cannabimimetic effects
